Laboratory results taken from ChEMBL document CHEMBL4725389, “Novel Blocker of Onco SK3 Channels Derived from Scorpion Toxin Tamapin and Active against Migration of Cancer Cells” (ACS Med Chem Lett, 2020).
pEC50: −log10 of the molar value. Calls of active or inactive are those of the source. No cut-off for these calls is given here. Positions of bridges follow the written chain, without caps; N, C: chain ends. Residues, ends and D or L forms follow the SMILES beside them.

What was measured:
[1] = biological target: T1, Small conductance calcium-activated potassium channel protein 3 (Homo sapiens, UniProt Q9UGI6); test: Inhibition of recombinant human SK3 expressed in HEK293T cells assessed as […] at membrane potential -120 mV for 50 ms followed by 400 ms voltage ramp to 60 mV by whole cell patch clamp method; format: cell-based, HEK-293T
T1 sequence (Q9UGI6 whole entry): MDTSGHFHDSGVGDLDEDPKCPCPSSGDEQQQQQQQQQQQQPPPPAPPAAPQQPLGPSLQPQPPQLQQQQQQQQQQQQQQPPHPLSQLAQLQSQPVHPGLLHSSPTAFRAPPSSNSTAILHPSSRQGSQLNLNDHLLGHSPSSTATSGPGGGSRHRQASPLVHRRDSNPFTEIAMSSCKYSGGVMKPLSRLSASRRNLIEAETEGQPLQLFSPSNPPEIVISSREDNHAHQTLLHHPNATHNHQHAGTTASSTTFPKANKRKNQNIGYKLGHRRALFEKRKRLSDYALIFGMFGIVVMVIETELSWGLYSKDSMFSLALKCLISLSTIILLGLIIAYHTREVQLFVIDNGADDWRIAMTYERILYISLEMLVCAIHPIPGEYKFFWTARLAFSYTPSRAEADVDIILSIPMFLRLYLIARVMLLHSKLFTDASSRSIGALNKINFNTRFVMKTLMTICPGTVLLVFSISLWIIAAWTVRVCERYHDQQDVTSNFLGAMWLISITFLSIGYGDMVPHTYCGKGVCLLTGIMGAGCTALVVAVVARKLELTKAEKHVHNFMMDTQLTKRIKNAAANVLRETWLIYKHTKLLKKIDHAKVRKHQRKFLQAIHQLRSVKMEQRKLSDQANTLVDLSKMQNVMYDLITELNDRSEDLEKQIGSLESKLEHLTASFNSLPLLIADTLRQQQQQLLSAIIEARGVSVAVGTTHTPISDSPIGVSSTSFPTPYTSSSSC

[2] = biological target: Small conductance calcium-activated potassium channel protein 2 (Rattus norvegicus, UniProt P70604); test: Inhibition of recombinant rat SK2 expressed in HEK293 cells assessed as […] at membrane potential -120 mV for 50 ms followed by 400 ms voltage ramp to 60 mV by whole cell patch clamp method; format: cell-based
Small conductance calcium-activated potassium channel protein 2, sequence (P70604 whole entry): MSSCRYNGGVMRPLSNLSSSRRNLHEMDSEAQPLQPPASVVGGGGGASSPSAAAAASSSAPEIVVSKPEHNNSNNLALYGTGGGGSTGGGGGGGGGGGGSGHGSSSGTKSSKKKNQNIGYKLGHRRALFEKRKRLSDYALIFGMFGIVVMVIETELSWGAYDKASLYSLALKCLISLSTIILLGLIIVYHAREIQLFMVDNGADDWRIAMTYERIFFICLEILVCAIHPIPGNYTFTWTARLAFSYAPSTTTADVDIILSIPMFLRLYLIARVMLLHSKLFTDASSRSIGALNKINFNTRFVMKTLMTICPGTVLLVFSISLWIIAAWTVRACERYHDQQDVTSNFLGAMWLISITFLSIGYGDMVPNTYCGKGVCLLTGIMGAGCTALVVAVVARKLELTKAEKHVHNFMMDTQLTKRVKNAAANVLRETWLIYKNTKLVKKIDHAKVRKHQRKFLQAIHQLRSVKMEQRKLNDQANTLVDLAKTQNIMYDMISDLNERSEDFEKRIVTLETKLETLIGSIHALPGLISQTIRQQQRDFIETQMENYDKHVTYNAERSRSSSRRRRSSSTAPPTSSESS

MDA-MB-435 [3] = test: Inhibition of cell migration in human MDA-MB-435 cells transfected with lentivrus-encoding shRNA against SK3 by matrigel invasion method relative to control; format: functional
Method in brief: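 MDA-MB-435s cells lacking SK3 expression were exposed to peptides at 100 nM. Migration is given as migrating cells with peptide divided by migrating cells under control conditions (means ± SEM, N = 4, n = 12). Groups were compared by Kruskal–Wallis with post hoc tests.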

[4] = biological target: T1, Small conductance calcium-activated potassium channel protein 3; test: Inhibition of recombinant human SK3 expressed in HEK293T cells assessed as ratio of amplitude of outward current blocked in presence and absence of compound at 1 nM and holding potential at 0 mV and ramp voltage from -100 to 100 mV by whole cell patch clamp method relative to control; format: cell-based
Method in brief: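 Whole-cell patch clamp on HEK293T cells expressing recombinant human SK3, pCa 6. Ramp from −100 to 100 mV over 500 ms, holding at 0 mV; currents analysed at 0 mV. Peptide at 1 nM, then 100 nM apamin to block residual SKCa current. Inhibition = ratio of outward current amplitude blocked at 1 nM to amplitude without compound.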

[5] = biological target: T1, Small conductance calcium-activated potassium channel protein 3; test: Inhibition of SK3-dependent cell migration in human MDA-MB-435 cells assessed as ratio of total cells migrating by matrigel invasion method relative to control; format: cell-based
[6] = biological target: T1, Small conductance calcium-activated potassium channel protein 3; test: Inhibition of recombinant human SK3 expressed in HEK293T cells assessed as reduction in channel current with holding potential 0 mV and ramp voltage from -100 to 100 mV by whole cell patch clamp method; format: cell-based, HEK-293T
Method in brief: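 HEK293T stably expressing recombinant human SK3, whole-cell recording at pCa 6. Ramp −100 to 100 mV, 500 ms, from 0 mV holding; current at 0 mV taken as SKCa-only. Concentration–response curves fitted for EC50 (means ± SEM, n = 3–8).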

[7] = biological target: T1, Small conductance calcium-activated potassium channel protein 3; test: Inhibition of recombinant human SK3 expressed in HEK293T cells at 10 nM and holding potential at 0 mV and ramp voltage from -100 to 100 mV by whole cell patch clamp method relative to control; format: cell-based; details: HEK-293T
[8] = biological target: Small conductance calcium-activated potassium channel protein 2 (Rattus norvegicus) (UniProt P70604); test: Inhibition of recombinant rat SK2 expressed in HEK293 cells at 10 nM and holding potential at 0 mV and ramp voltage from -100 to 100 mV by whole cell patch clamp method relative to control; format: cell-based
Small conductance calcium-activated potassium channel protein 2 (Rattus norvegicus), sequence (P70604 whole entry): as above

MDA-MB-435 [9] = test: Inhibition of cell migration in human MDA-MB-435 cells expressing SK3 by matrigel invasion method relative to control

pEC50 [1] | SMILES | pEC50 [2] | inhibition [4] [%] | pEC50 [6] | inhibition [7] [%] | inhibition [8] [%] | also measured
 | CC[C@H](C)[C@@H]1NC(=O)[C@@H]2CSSC[C@H](NC(=O)[C@H](Cc3ccccc3)NC(=O)[C@H](C)N)C(=O)N[C@@H](CC(N)=O)C(=O)N[C@@H](CC(C)C)C(=O)N[C@@H](CCCNC(=N)N)C(=O)N[C@@H](CCCNC(=N)N)C(=O)N[C@H]3CSSC[C@H](NC(=O)[C@H](CCC(=O)O)NC(=O)[C@H](CCC(=O)O)NC(=O)CNC1=O)C(=O)N[C@@H](CCCCN)C(=O)N[C@H](C(=O)N[C@H](C(=O)N1CCC[C@H]1C(=O)N[C@@H](Cc1ccc(O)cc1)C(=O)O)C(C)C)CSSC[C@H](NC(=O)[C@H](CO)NC(=O)[C@H](CC(C)C)NC(=O)[C@H](CCC(=O)O)NC3=O)C(=O)N[C@@H](CCCNC(=N)N)C(=O)N[C@@H](CO)C(=O)N[C@@H](CC(C)C)C(=O)NCC(=O)N[C@@H](CC(C)C)C(=O)N[C@@H](CC(C)C)C(=O)NCC(=O)N[C@@H](CCCCN)C(=O)N2 (H-AFCNLRRCELSCRSLGLLGKCIGEECKCVPY-OH; disulfide 3-21, 8-26, 12-28) |  | 25 | 8.59 | 40 | > 85 | inhibition (MDA-MB-435 [3]): inactive; inhibition [5]: inactive
 | CC[C@H](C)[C@@H]1NC(=O)[C@@H]2CSSC[C@H](NC(=O)[C@H](Cc3ccccc3)NC(=O)[C@H](C)N)C(=O)N[C@@H](CC(N)=O)C(=O)N[C@@H](CC(C)C)C(=O)N[C@@H](CCCNC(=N)N)C(=O)N[C@@H](CCCNC(=N)N)C(=O)N[C@H]3CSSC[C@H](NC(=O)[C@H](CCCCN)NC(=O)[C@H](CCC(=O)O)NC(=O)CNC1=O)C(=O)N[C@@H](CCC(=O)O)C(=O)N[C@H](C(=O)N[C@H](C(=O)N1CCC[C@H]1C(=O)N[C@@H](Cc1ccc(O)cc1)C(=O)O)C(C)C)CSSC[C@H](NC(=O)[C@H](CO)NC(=O)[C@H](CC(C)C)NC(=O)[C@H](CCC(=O)O)NC3=O)C(=O)N[C@@H](CCCNC(=N)N)C(=O)N[C@@H](CO)C(=O)N[C@@H](CC(C)C)C(=O)NCC(=O)N[C@@H](CC(C)C)C(=O)N[C@@H](CC(C)C)C(=O)NCC(=O)N[C@@H](CCCCN)C(=O)N2 (H-AFCNLRRCELSCRSLGLLGKCIGEKCECVPY-OH; disulfide 3-21, 8-26, 12-28) |  | 73 | 9.42 | > 85 | 40 | inhibition ([5]; concentration not given here): 76.5%; inhibition (INH) (MDA-MB-435 [9]): 45.9%
8.77 | CC[C@H](C)[C@@H]1NC(=O)[C@@H]2CSSC[C@H](NC(=O)[C@H](Cc3ccccc3)NC(=O)[C@H](C)N)C(=O)N[C@@H](CC(N)=O)C(=O)N[C@@H](CC(C)C)C(=O)N[C@@H](CCCNC(=N)N)C(=O)N[C@@H](CCCNC(=N)N)C(=O)N[C@H]3CSSC[C@H](NC(=O)[C@H](CCC(=O)O)NC(=O)[C@H](CCC(=O)O)NC(=O)CNC1=O)C(=O)N[C@@H](CCCCN)C(=O)N[C@H](C(=O)N[C@H](C(=O)N1CCC[C@H]1C(=O)N[C@@H](Cc1ccc(O)cc1)C(N)=O)C(C)C)CSSC[C@H](NC(=O)[C@H](CO)NC(=O)[C@H](CC(C)C)NC(=O)[C@H](CCC(=O)O)NC3=O)C(=O)N[C@@H](CCCNC(=N)N)C(=O)N[C@@H](CO)C(=O)N[C@@H](CC(C)C)C(=O)NCC(=O)N[C@@H](CC(C)C)C(=O)N[C@@H](CC(C)C)C(=O)NCC(=O)N[C@@H](CCCCN)C(=O)N2 (H-AFCNLRRCELSCRSLGLLGKCIGEECKCVPY-NH2; disulfide 3-21, 8-26, 12-28) | 10.62 |  |  |  |  | 
8.42 | CC[C@H](C)[C@@H]1NC(=O)[C@@H]2CSSC[C@H](NC(=O)[C@@H](NC(=O)[C@H](C)N)C(C)C)C(=O)N[C@@H](CC(N)=O)C(=O)N[C@@H](CC(C)C)C(=O)N[C@@H](CCCCN)C(=O)N[C@@H](CCCNC(=N)N)C(=O)N[C@H]3CSSC[C@H](NC(=O)[C@H](CCCCN)NC(=O)[C@H](CC(=O)O)NC(=O)CNC1=O)C(=O)N[C@@H](CCC(=O)O)C(=O)N[C@H](C(=O)N[C@H](C(=O)N[C@@H](CCCCN)C(=O)N[C@@H](Cc1c[nH]cn1)C(N)=O)C(C)C)CSSC[C@H](NC(=O)[C@H](CO)NC(=O)[C@H](CC(C)C)NC(=O)[C@H](CCC(N)=O)NC3=O)C(=O)N[C@@H](CCCNC(=N)N)C(=O)N[C@@H](CO)C(=O)N[C@@H](CC(C)C)C(=O)NCC(=O)N[C@@H](CC(C)C)C(=O)N[C@@H](CC(C)C)C(=O)NCC(=O)N[C@@H](CCCCN)C(=O)N2 (H-AVCNLKRCQLSCRSLGLLGKCIGDKCECVKH-NH2; disulfide 3-21, 8-26, 12-28) |  |  |  |  |  | 

SMILES | pEC50 [1] | pEC50 [2] | inhibition [4] [%] | pEC50 [6] | inhibition [7] [%] | inhibition [8] [%] | also measured
CC[C@H](C)[C@@H]1NC(=O)[C@@H]2CSSC[C@H](NC(=O)[C@H](Cc3ccccc3)NC(=O)[C@H](C)N)C(=O)N[C@@H](CC(N)=O)C(=O)N[C@@H](CC(C)C)C(=O)N[C@@H](CCCNC(=N)N)C(=O)N[C@@H](CCSC)C(=O)N[C@H]3CSSC[C@H](NC(=O)[C@H](CCCCN)NC(=O)[C@H](CC(=O)O)NC(=O)CNC1=O)C(=O)N[C@@H](CCC(=O)O)C(=O)N[C@H](C(=O)N[C@H](C(=O)N[C@@H](CCCCN)C(=O)N[C@@H](Cc1c[nH]cn1)C(=O)O)C(C)C)CSSC[C@H](NC(=O)[C@H](CO)NC(=O)[C@H](CC(C)C)NC(=O)[C@H](CCC(N)=O)NC3=O)C(=O)N[C@@H](CCCNC(=N)N)C(=O)N[C@@H](CO)C(=O)N[C@@H](CC(C)C)C(=O)NCC(=O)N[C@@H](CC(C)C)C(=O)N[C@@H](CC(C)C)C(=O)NCC(=O)N[C@@H](CCCCN)C(=O)N2 (H-AFCNLRMCQLSCRSLGLLGKCIGDKCECVKH-OH; disulfide 3-21, 8-26, 12-28) | 8.96 | 9.54 |  |  |  |  | 
